ChEMBL document CHEMBL4842372, “Discovery of ARD-2585 as an Exceptionally Potent and Orally Active PROTAC Degrader of Androgen Receptor for the Treatment of Advanced Prostate Cancer” (J Med Chem, 2021)
Activity calls are given as the source filed them. No cut-off for these calls is given here.

Legend:
VCaP [1] = assay: Growth inhibition of human VCaP cells assessed as cell viability by WST-8 assay; assay type: functional, cell-based
VCaP [2] = assay: Antitumor activity against human VCaP cells xenografted in CB17:SCID mouse assessed as reduction in AR protein level in tumor at 20 mg/kg, po measured for 6 to 24 hrs by Western blot analysis; assay type: functional, organism-based; conditions: time 6-24 hrs
Method in brief: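 VCaP xenografts in male CB17 SCID mice grown to about 200 mm3; single oral gavage dose of 20 mg/kg in 100% PEG200; tumors collected at 6 and 24 h, RIPA lysates blotted for AR with GAPDH as loading control, band intensity normalised to loading control.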

[3] = Drug distribution in prostate gland of CB17:SCID mouse xenografted with human VCaP cells at 20 mg/kg, po measured at 24 hrs by LCMS analysis; assay type: ADME, organism-based; conditions: read-out: Drug uptake
Method in brief: (§1)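 Tumor-bearing male CB17 SCID mice (VCaP xenografts) given one 20 mg/kg oral dose in 100% PEG200, three mice per time point; plasma, tumor, liver, kidney, prostate and heart taken at 1, 6 and 24 h; tissues homogenised in water/acetonitrile, protein precipitated with cold acetonitrile, drug quantified by LC–MS/MS; ratios are tissue over plasma level.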

[4] = Drug distribution in tumor of CB17:SCID mouse xenografted with human VCaP cells at 20 mg/kg, po measured at 6 hrs by LCMS analysis; assay type: ADME, organism-based, Neoplasm; conditions: read-out: Drug uptake; method in brief: as §1
VCaP [5] = assay: Antitumor activity against human VCaP cells xenografted in CB17:SCID mouse assessed as reduction in AR protein level in tumor at 10 mg/kg, po for 3 days measured at 3 hrs by Western blot analysis; assay type: functional; conditions: 72 h, time 3 day
Method in brief: (§2)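 Male CB17 SCID mice bearing subcutaneous VCaP tumors (5 × 10^6 cells in Matrigel); dosed by oral gavage in 100% PEG200 at 10 mg/kg daily for 3 days; tumors harvested 3, 6 and 24 h post-dose, lysed in RIPA, Western blot for AR with GAPDH loading control, bands quantified by densitometry relative to loading control.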

VCaP [6] = assay: Antitumor activity against human VCaP cells xenografted in CB17:SCID mouse assessed as reduction in AR protein level in tumor at 10 mg/kg, po for 3 days measured at 6 hrs by Western blot analysis; assay type: functional; conditions: 72 h, time 3 day; method in brief: as §2
[7] = Drug distribution in plasma of CB17:SCID mouse xenografted with human VCaP cells at 20 mg/kg, po measured at 1 hrs by LCMS analysis; assay type: ADME, organism-based; method in brief: as §1
[8] = Drug distribution in tumor of CB17:SCID mouse xenografted with human VCaP cells at 20 mg/kg, po measured at 1 hrs by LCMS analysis; assay type: ADME, organism-based, Neoplasm; conditions: read-out: Drug uptake; method in brief: as §1
[9] = Drug distribution in CB17:SCID mouse xenografted with human VCaP cells assessed as tumor to plasma ratio at 20 mg/kg, po measured at 1 hrs by LCMS analysis; assay type: ADME, organism-based; method in brief: as §1
[10] = Drug distribution in CB17:SCID mouse xenografted with human VCaP cells assessed as prostate gland to plasma ratio at 20 mg/kg, po measured at 1 hrs by LCMS analysis; assay type: ADME, organism-based; method in brief: as §1
[11] = Drug distribution in CB17:SCID mouse xenografted with human VCaP cells assessed as heart to plasma ratio at 20 mg/kg, po measured at 1 hrs by LCMS analysis; assay type: ADME, organism-based; method in brief: as §1
[12] = Drug distribution in CB17:SCID mouse xenografted with human VCaP cells assessed as tumor to plasma ratio at 20 mg/kg, po measured at 6 hrs by LCMS analysis; assay type: ADME, organism-based; method in brief: as §1
[13] = Drug distribution in CB17:SCID mouse xenografted with human VCaP cells assessed as liver to plasma ratio at 20 mg/kg, po measured at 6 hrs by LCMS analysis; assay type: ADME, organism-based; method in brief: as §1
[14] = Drug distribution in CB17:SCID mouse xenografted with human VCaP cells assessed as tumor to plasma ratio at 20 mg/kg, po measured at 24 hrs by LCMS analysis; assay type: ADME, organism-based; method in brief: as §1
[15] = Drug distribution in liver of CB17:SCID mouse xenografted with human VCaP cells at 20 mg/kg, po measured at 24 hrs by LCMS analysis; assay type: ADME, organism-based; conditions: read-out: Drug uptake; method in brief: as §1
[16] = Drug distribution in CB17:SCID mouse xenografted with human VCaP cells assessed as liver to plasma ratio at 20 mg/kg, po measured at 24 hrs by LCMS analysis; assay type: ADME, organism-based; method in brief: as §1
[17] = Drug distribution in kidney of CB17:SCID mouse xenografted with human VCaP cells at 20 mg/kg, po measured at 24 hrs by LCMS analysis; assay type: ADME, organism-based; conditions: read-out: Drug uptake; method in brief: as §1
[18] = Drug distribution in heart of CB17:SCID mouse xenografted with human VCaP cells at 20 mg/kg, po measured at 24 hrs by LCMS analysis; assay type: ADME, organism-based; conditions: read-out: Drug uptake; method in brief: as §1
[19] = Drug distribution in CB17:SCID mouse xenografted with human VCaP cells assessed as heart to plasma ratio at 20 mg/kg, po measured at 24 hrs by LCMS analysis; assay type: ADME, organism-based; method in brief: as §1
VCaP [20] = assay: Antitumor activity against human VCaP cells xenografted in CB17:SCID mouse assessed as tumor growth inhibition at 10 mg/kg, po treated for 37 days relative to control; assay type: functional; conditions: 888 h, time 37 day, read-out: TGI
VCaP [21] = assay: Potency index, ratio of ARV-110 IC50 to compound IC50 for reduction in AR degradation human VCaP cells after 24 hrs by Western blot analysis; assay type: functional
[22] = molecular target: Voltage-gated inwardly rectifying potassium channel KCNH2 (Homo sapiens, UniProt Q12809); assay: Inhibition of human ERG up to 30 uM
Method in brief: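 hERG potassium channel stably expressed in HEK 293 cells; current recorded by manual patch clamp at 0.3, 1, 3, 10 and 30 μM, in duplicate, for concentration–response.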

[23] = molecular target: T1, Protein cereblon/Androgen receptor (Homo sapiens, UniProt P10275+Q96SW2); assay: Protac activity at CRBN/AR in human VCaP cells assessed as reduction in AR protein level at 100 nM after 3 hrs in presence of MLN4924 by Western blot analysis
[24] = molecular target: T1, Protein cereblon/Androgen receptor; assay: Protac activity at CRBN/AR in human VCaP cells assessed as reduction in AR protein level at 100 nM after 3 hrs in presence of thalidomide by Western blot analysis
[25] = molecular target: T1, Protein cereblon/Androgen receptor; assay: Protac activity at CRBN/AR in human VCaP cells assessed as reduction in AR protein level at 100 nM after 3 hrs in presence of N-((1r,4r)-4-((3-chloro-4-cyanophenyl)(methyl)amino)cyclohexyl)-4-(4-methylpiperazin-1-yl)benzamide by Western blot analysis

T1 sequence (P10275 whole entry, looked up): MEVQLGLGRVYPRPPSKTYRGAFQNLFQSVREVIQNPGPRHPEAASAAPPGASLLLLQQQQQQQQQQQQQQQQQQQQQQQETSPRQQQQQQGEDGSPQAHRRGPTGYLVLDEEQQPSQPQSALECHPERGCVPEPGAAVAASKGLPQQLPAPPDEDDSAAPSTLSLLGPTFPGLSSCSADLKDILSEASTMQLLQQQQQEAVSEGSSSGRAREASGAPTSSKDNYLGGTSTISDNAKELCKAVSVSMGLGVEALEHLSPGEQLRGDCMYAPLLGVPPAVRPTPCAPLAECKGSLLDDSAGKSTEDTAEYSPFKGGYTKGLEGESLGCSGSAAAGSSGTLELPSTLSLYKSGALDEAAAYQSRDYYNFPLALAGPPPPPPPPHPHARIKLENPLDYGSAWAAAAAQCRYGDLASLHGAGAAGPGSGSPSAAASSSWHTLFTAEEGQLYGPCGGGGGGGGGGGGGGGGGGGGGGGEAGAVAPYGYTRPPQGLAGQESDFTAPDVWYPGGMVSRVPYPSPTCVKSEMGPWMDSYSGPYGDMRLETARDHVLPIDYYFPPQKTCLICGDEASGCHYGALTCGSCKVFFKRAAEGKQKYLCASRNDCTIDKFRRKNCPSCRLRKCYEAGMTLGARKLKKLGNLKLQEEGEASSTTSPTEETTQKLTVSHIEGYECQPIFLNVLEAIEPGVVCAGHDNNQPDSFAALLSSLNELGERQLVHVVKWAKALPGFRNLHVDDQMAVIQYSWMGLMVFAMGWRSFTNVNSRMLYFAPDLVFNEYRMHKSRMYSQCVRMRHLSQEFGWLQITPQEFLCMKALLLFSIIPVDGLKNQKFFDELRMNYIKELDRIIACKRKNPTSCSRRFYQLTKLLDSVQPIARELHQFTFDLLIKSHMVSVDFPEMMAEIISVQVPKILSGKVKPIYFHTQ
T1 sequence (Q96SW2 whole entry, looked up): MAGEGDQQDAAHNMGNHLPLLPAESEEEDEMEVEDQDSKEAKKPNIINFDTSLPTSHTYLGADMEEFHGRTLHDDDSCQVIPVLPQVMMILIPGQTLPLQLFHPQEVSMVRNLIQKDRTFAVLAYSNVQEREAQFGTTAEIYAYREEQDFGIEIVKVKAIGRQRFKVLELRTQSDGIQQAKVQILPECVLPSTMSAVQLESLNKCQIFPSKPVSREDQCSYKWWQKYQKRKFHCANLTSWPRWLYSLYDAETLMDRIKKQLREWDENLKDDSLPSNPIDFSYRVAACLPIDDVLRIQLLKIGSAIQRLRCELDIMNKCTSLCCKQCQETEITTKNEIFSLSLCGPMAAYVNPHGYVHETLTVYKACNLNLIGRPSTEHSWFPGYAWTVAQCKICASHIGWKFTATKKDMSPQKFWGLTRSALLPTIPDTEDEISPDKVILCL
Chain of Voltage-gated inwardly rectifying potassium channel KCNH2 (Q12809 whole entry): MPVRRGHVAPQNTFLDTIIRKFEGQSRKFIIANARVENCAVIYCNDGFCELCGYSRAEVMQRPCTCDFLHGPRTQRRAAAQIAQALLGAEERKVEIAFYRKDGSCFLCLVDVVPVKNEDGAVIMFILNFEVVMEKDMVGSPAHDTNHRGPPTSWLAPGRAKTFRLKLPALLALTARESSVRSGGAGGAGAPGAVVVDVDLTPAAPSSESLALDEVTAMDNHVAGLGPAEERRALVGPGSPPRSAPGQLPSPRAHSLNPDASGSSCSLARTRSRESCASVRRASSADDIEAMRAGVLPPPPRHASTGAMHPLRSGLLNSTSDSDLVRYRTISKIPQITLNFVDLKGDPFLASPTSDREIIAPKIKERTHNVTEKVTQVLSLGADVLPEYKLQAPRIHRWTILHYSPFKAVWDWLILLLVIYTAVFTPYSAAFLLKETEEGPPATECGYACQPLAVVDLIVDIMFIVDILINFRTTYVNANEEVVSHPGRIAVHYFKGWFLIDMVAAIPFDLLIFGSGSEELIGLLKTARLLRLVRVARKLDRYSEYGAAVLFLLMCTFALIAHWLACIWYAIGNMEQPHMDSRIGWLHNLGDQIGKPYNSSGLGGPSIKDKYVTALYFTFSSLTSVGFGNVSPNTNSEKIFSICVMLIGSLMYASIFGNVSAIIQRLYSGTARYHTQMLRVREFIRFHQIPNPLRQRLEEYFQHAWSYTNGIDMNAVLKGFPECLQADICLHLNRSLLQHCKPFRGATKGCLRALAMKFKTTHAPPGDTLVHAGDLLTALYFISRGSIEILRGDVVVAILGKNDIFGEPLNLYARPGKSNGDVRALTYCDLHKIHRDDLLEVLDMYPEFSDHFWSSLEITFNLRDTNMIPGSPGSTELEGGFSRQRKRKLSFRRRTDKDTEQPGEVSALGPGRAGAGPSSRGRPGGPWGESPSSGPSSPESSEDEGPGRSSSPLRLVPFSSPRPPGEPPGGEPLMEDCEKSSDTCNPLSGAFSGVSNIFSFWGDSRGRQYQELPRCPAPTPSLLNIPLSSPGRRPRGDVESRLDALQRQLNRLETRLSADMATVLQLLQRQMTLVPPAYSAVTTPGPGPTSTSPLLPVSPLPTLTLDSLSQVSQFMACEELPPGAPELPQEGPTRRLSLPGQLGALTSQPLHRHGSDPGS

In the case of `CN(c1ccc(C#N)c(Cl)c1)[C@H]1CC[C@H](NC(=O)c2ccc(N3CCN(C4CN(c5ccc6c(c5)C(=O)N(C5CCC(=O)NC5=O)C6=O)C4)CC3)cc2)CC1` (stereo not given in full), the IC50 (VCaP [1]) is reported as 1.5 nM, the inhibition (VCaP [2]) is reported as “Active” and the concentration at 24 h [3] is reported as 107 ng/g. It also gave a concentration at 6 h [4] of 201 ng/g, an inhibition in vivo at 10 mg/kg (VCaP [5]) of 78% and an inhibition in vivo at 10 mg/kg (VCaP [6]) of 60%. The concentration at 1 h [7] was 70 ng/mL, the concentration at 1 h [8] was 47 ng/g and the Kp at 1 h [9] was 0.7. It also gave a Kp at 1 h [10] of 0.4, a Kp at 1 h [11] of 3 and a Kp at 6 h [12] of 1.5. For the same compound, the Kp at 6 h [13] was 26.2, the Kp at 24 h [14] was 1.4 and the concentration at 24 h [15] was 6870 ng/g. The Kp at 24 h [16] was 32.1, the concentration at 24 h [17] was 366 ng/g and the concentration at 24 h [18] was 683 ng/g. The Kp at 24 h [19] was 3.2, the inhibition in vivo at 10 mg/kg (VCaP [20]) was 54.9% and the Ratio (VCaP [21]) was 30. The “inhibition (INH)” value [22] was “Not Active”, the Activity [23] was “inactive” and the Activity [24] was “inactive”. For the same compound, the Activity [25] was “inactive”.
